This is a sample that favours compounds with a hit; in the whole collection about 3.2% have one here.
GPR7 antag: GPR7 receptor antagonists, primary screen, cell-based, fluorescence, single concentration; Neuropeptides B/W receptor type 1 (Homo sapiens), P48145; inhibition, % at 4.4 µM; GPR7-expressing cells, fluorescence antagonist assay; hit rate 1.1% among 290,000; AID 1861, 2009; in the data active = inhibition above about 16%, passing the limit was not always enough;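 note: cells stimulated with the agonist NPW; 0% = agonist with vehicle and 100% = vehicle without agonist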
OX1R antag-1: OX1R (HCRTR1) antagonists, primary screen, fluorescence, CHO/OX1R cells, Fluo-8 calcium, orexin A; Orexin/Hypocretin receptor type 1 (Homo sapiens), O43613; Fluo-8 calcium fluorescence; inhibition, % at 5 µM; hit rate 0.43% among 330,000; AID 434989, 2010;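 active = inhibition above its plate's threshold, mean inhibition of all tested compounds on the plate plus 3 SD, cut at about 37% in these data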;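 note: 0% = orexin A challenge wells and 100% = SB-334867-A antagonist wells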
Target sequence (O43613 whole entry, looked up): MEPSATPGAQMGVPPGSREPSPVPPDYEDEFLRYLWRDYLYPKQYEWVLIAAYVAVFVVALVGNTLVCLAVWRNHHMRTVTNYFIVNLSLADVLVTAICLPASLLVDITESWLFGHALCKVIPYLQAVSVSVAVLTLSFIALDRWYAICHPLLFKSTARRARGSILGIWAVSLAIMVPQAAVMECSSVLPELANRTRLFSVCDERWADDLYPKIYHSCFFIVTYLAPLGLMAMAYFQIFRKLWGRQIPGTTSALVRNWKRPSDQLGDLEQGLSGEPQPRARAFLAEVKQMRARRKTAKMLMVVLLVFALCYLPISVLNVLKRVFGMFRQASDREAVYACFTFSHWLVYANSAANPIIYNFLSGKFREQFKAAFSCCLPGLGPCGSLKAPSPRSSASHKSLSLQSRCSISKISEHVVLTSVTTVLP
zfTRPN1 agonist: zebrafish TRPN1 channel agonists, primary screen, cell-based, HEK293, calcium fluorescence | transient receptor potential cation channel N1 (TRPN1/NompC), Danio rerio | HEK293 zebrafish TRPN1-YFP, Fluo-8 calcium fluorescence; 100% = response to 87 µM carbachol | activation, % at 3 µM | hit rate 0.18% among 220,000;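 active = activation above its plate's cutoff, the mean activation of test wells on that plate plus 3 SD, cut at about 19% in these data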;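 note: 0% = DMSO alone and 100% = 87 µM carbachol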
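Material: zebrafish TRPN1-YFP in HEK293 cells. Doses: one dose of 3 µM, 0.3% DMSO. Incubation: dye 1 h 37 °C plus 30 min RT. Measured by: intracellular calcium fluorescence with Fluo-8.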
CHO parental Ca: ATP-evoked calcium signal inhibitors, parental CHO, primary screen, counter-screen for OX1R antagonist project, cell-based, fluorescence, Fluo-8 calcium dye; parental CHO-K1, ATP-induced calcium, Fluo-8 fluorescence; inhibition, % at 5.6 µM; hit rate 0.63% among 330,000; AID 463079, 2010;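 active = inhibition above that plate's mean sample inhibition plus 3 SD, cut at about 26% in these data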;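 note: 0% = ATP-challenged DMSO wells and 100% = DMSO wells without ATP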
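Test system: parental CHO cells; detection: calcium-sensitive Fluo-8 fluorescence; evaluation: percent inhibition of calcium signal; also added: ATP as calcium-mobilizing challenge; repeats: one well per compound; control set: ATP-challenged DMSO wells low, unchallenged DMSO wells high; compound: single nominal dose of 5.6 µM per compound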
OX1R antag-2: antagonists of human orexin 1 receptor (OX1R) | Orexin/Hypocretin receptor type 1 (Homo sapiens), O43613 | OX1R-expressing cells, FRET antagonist read-out | inhibition, % at 6.6 µM | hit rate 1.8% among 330,000 | AID 485270, 2010; in the data active = inhibition mostly above about 38%, no sharp cut-off; inactive = mostly below about 40%;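 note: 0% = agonist challenge alone and 100% = reference antagonist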
TRPML3 agonist: human TRPML3 channel agonists, primary screen, cell-based, HEK293 TRPML3-YFP, Fluo-8 calcium fluorescence, 3 µM; 100% = the carbachol control signal; activation, % at 3 µM; hit rate 0.29% among 220,000; AID 1448, 2008;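 active = activation above its plate's cutoff, the mean activation of the plate's test wells plus 3 SD, cut at about 12% in these data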;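 note: 0% = DMSO only wells and 100% = carbachol wells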
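Material: TRPML3-YFP stable HEK293 cells | Dosing: One concentration, 3 µM nominal, 0.3% DMSO | Timing: 125 s total fluorescence read per well | Technique: Fluo-8 calcium dye fluorescence, ex 470-495, em 515-575 nm | Measure: Percent activation from peak-to-basal fluorescence ratio, scaled between DMSO and carbachol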
* = called active by the depositor; x = no result given.

SMILES | GPR7 antag | OX1R antag-1 | zfTRPN1 agonist | CHO parental Ca | OX1R antag-2 | TRPML3 agonist
CCOC(=O)C1CCCN(C(=O)C2c3ccccc3Oc3ccccc32)C1 (stereo unspecified) | 12 | 22 | 0 | 22 | 45* | 0
CSC1=NSC2=NC(=O)/C(=C/c3coc4ccc(O)cc4c3=O)C(=N)N12 | -5 | 47* | 1 | 37* | 12 | 1
O=C(Nc1ccccc1F)c1ccc2snnc2c1 | -7 | -18 | x | -9 | 71* | x
Cc1cc(N2CCCC2)ccc1/C=C1/C(=O)N(C)C(=S)N1C | -7 | 16 | 5 | 13 | 11 | 4
O=C(C[n+]1cc2ccccc2c2ccccc21)c1ccccc1 | 3 | -1 | -1 | -13 | 56* | 0
CCN(CC)S(=O)(=O)c1ccc2[nH]c(=O)c3ccccc3c2c1 | -14 | x | x | x | x | x
CCN(Cc1nc(-c2ccc(OC)cc2)no1)C(=O)c1ccoc1C | -5 | -10 | x | -11 | 16 | x
O=C(Nc1ccc(Cl)c([N+](=O)[O-])c1)Nc1nc2ccccc2s1 | 12 | 10 | 3 | 2 | -3 | 2
CCc1ccc(C(=O)Cc2cc3cccc(OC)c3oc2=O)cc1 | -11 | -26 | x | -9 | -4 | x
CSc1nnc2c(n1)OC(c1ccc(C(=O)O)cc1)N(C(C)=O)c1ccccc1-2 (stereo unspecified) | 0 | -3 | 1 | -5 | 50* | 0
CC[C@]12c3[nH]c4cc(CCC(=O)N(C)C)ccc4c3CCN1C(=O)[C@@H](CC(=O)NCCC1=CCCCC1)C[C@@H]2C(=O)N1CCN(C(=O)c2ccco2)CC1 | x | 2 | x | -18 | 10 | x
CC1=NN(c2ccccc2)C(=O)/C1=C\c1ccc(Oc2ccc([N+](=O)[O-])cc2[N+](=O)[O-])cc1 | 15 | 13 | 0 | 1 | 50* | -1
CCN(CC)c1ccc(/C=C/C(=O)C2C(=O)C=C(C)OC2=O)cc1 (stereo unspecified) | 3 | 98* | 35* | 75* | 14 | 16*
CCc1ccc(NC(=O)C(C)OC(=O)C2CCN(c3ccc(C(F)(F)F)cn3)CC2)cc1 (stereo unspecified) | x | -31 | x | -24 | 17 | x
N/C(=N\OC(=O)COc1ccc(Br)cc1Cl)c1cccnc1 | -6 | -14 | -1 | -20 | 9 | 0
CN(C)c1ccc(-c2nc3ccccc3c(=O)[nH]2)cc1 | -12 | 17 | 0 | -4 | 57* | 1
O=C(NCc1n[nH]c(=S)n1-c1cccc(C(F)(F)F)c1)c1ccc(S(=O)(=O)N2CCCC2)cc1 | -10 | 9 | -1 | -4 | 50* | -1
Cc1ccc(C)c(NC(=S)N2CCC(NC(=O)c3ccco3)CC2)c1 | 2 | -12 | x | -13 | 3 | x
Cc1noc(C)c1S(=O)(=O)N1CCCC(C(=O)c2cccc(OC(C)C)c2)C1 (stereo unspecified) | -5 | -10 | 0 | -32 | 20 | 0
CCOC(=O)C1CCN(C(=O)CCCn2c(=O)c3cccn3c3cccnc32)CC1 | -18 | -11 | x | -21 | 22 | x
CC(=O)N1CSCC1C(=O)NNS(=O)(=O)c1cccc(C(F)(F)F)c1 (stereo unspecified) | -1 | -4 | 0 | -12 | 5 | 1
COc1ccc(OCCOc2ccc(S(=O)(=O)N3CCCC3)cc2[N+](=O)[O-])cc1 | x | -7 | x | -10 | 2 | x
CC(C)c1ccc(NC(=O)[C@H](NC(=O)[C@@H]2Cc3ccccc3CN2)c2ccccc2)cc1 | -8 | -22 | x | -23 | 15 | x
CC1CCCCC1NS(=O)(=O)c1ccc(S(=O)(=O)N2CCCC2)cc1 (stereo unspecified) | 15* | -31 | 9 | -14 | 19 | 0
CC(C)C(C)NC(=O)COC(=O)c1cccc(C(=O)OCC(=O)NC(C)C(C)C)n1 (stereo unspecified) | -3 | -12 | 0 | -15 | 4 | 0
SMILES | GPR7 antag | OX1R antag-1 | zfTRPN1 agonist | CHO parental Ca | OX1R antag-2 | TRPML3 agonist
COc1cccc(Nc2nn3c(=O)c4ccccc4nc3s2)c1 | x | 14 | x | -14 | 39* | x
CCOC(=O)N1CCN(c2cc(NCCC(=O)O)c3c4c(onc24)-c2ccccc2C3=O)CC1 | -16 | -28 | -1 | -17 | 73* | 0
O=C(c1ccc(-c2ccc([N+](=O)[O-])cc2Cl)o1)N1CCOCC1 | 20* | -15 | 0 | -20 | 31 | 0
C=CCC1(CC=C)CCCN1C(=O)c1cc(COc2ccc(C)nc2)on1 | 9 | 7 | x | 52* | 20 | x
Cc1ccc(NC(=O)c2c(C(F)(F)F)nn(C)c2SCc2cccc(C(F)(F)F)c2)cc1C | -14 | 8 | 0 | 67* | 25 | 3
O=C(NCc1cccnc1)/C(=C/c1ccc(-c2cccc(Cl)c2)o1)S(=O)(=O)c1ccccc1 | 21 | -5 | 1 | -15 | 26 | 0
CC(CNC(=O)C(C)(C)C)NC(=O)C(C)(C)C (stereo unspecified) | -7 | -5 | -1 | -3 | 5 | 1
CC(C)c1ccc(CN2CCN(C(=O)CCl)CC2)cc1 | 11 | x | 5 | x | x | 3
CC1CC2(C)Oc3ccccc3CC2C(C)C1CNCCCN(C)C (stereo unspecified) | 44* | -13 | 0 | 6 | 3 | 1
Cc1cc(C)cc(NC(=O)c2cc(C)n(Cc3cccs3)c2C)c1 | -14 | 10 | -1 | 59* | 17 | -1
COc1ccc(Nc2ncnc3ccc([N+](=O)[O-])cc23)c(OC)c1 | 1 | -8 | 0 | -5 | 66* | 0
CC(C)(C)N(Cc1ccccc1)C(=O)COC(=O)C1CC1 | x | -21 | x | -8 | 11 | x
COc1ccc(S(=O)(=O)n2cnc(C)c2)cc1 | -2 | -25 | 2 | 6 | 7 | 0
N#C/C(=C/c1ccc(N2CCCCC2)o1)C(=O)Nc1ccc2ccccc2c1 | 14 | x | 40* | x | x | 22*
COc1ccc(Nc2cc(NCCCO)c([N+](=O)[O-])c3nonc23)cc1 | 1 | -6 | x | -16 | 49* | x
COc1ccc(-c2cc(N)n(S(=O)(=O)c3c(F)c(F)c(F)c(F)c3F)n2)cc1OC | 9 | 24 | -1 | 45* | 19 | 0
CN1CCN(c2ccc(C(=O)NC3CCCCC3)cc2[N+](=O)[O-])CC1 | 12 | -21 | 2 | -18 | 12 | 1
CCOc1ccc2c(c1)c1nc3ccccc3nc1n2C | -15 | x | x | x | x | x
Cc1oc2c(CN3CCCCC3)c(O)ccc2c(=O)c1-c1ccc(Cl)cc1 | -1 | -12 | x | -14 | 9 | x
COc1ccc(NC(=O)C(C)N2c3cccc4cccc(c34)S2(=O)=O)cc1OC (stereo unspecified) | 6 | -1 | 1 | 41* | 26 | 0
Cc1ccc(C)c(NS(=O)(=O)c2c(C)nc3sccn3c2=O)c1 | 5 | 15 | x | -3 | 8 | x
O=S(=O)(NCc1c(Cl)cccc1Oc1ccccc1)c1ccc(F)cc1 | 13 | -19 | -2 | 5 | 3 | 0
CC1(C)CC(=O)C=C(N2CCNCC2)C1 | 2 | -13 | 0 | 3 | 10 | 0

Source: PubChem BioAssay
